Reference: ChEMBL document CHEMBL2429835
In brackets after ≈: the same amount, converted by molar mass. Activity calls are given as the source filed them. No cut-off for these calls is given here.

Key:
[1] = test system: Mycobacterium tuberculosis; assay: Antimycobacterial activity against Mycobacterium tuberculosis H37Rv ATCC 27294 by microplate Alamar blue assay; type: functional
How it was run: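 Strain (H37Rv or ATCC single-drug-resistant isolates) grown to late log phase in 7H9 with 0.2% glycerol, 0.05% Tween80, 10% OADC. Cells washed into PBS, passed through 8 μm filter, frozen; CFU titred on 7H11 agar. MABA MIC is the lowest concentration giving ≥90% growth inhibition versus untreated controls.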

[2] = test system: Mycobacterium tuberculosis; assay: Antimycobacterial activity against Mycobacterium tuberculosis H37Rv ATCC 27294 incubated for 10 days under low oxygen condition followed by normoxic environment for 28 hrs by low oxygen recovery assay; type: functional
How it was run: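 Luciferase (luxAB) reporter strain adapted to low oxygen in a fermenter. Exposed to samples for 10 days at 37 °C under hypoxia, then 28 h normoxic at 37 °C. Luminescence read; MIC is the lowest concentration cutting luminescence by ≥90% versus untreated cultures.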

[3] = test system: Vero; assay: Cytotoxicity against african green monkey Vero cells after 72 hrs by MTS-PMS assay; type: cell-based; details: Chlorocebus sabaeus
How it was run: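 Vero cells in EMEM with 10% FBS at 37 °C, 5% CO2, diluted to 10^6 cells/mL. Exposed to 2-fold serial dilutions for 72 h at 37 °C.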

[4] = test system: Escherichia coli; assay: Antibacterial activity against Escherichia coli ATCC 25922 at 100 ug/ml by broth microdilution method; type: functional, organism-based
How it was run: (§1)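 Broth microdilution per NCCLS guidelines; growth read spectrophotometrically at 570 nm, except S. pneumoniae at 490 nm, which was tested with 2% HBL supplement. Compounds tested up to 100 μg/mL.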

[5] = test system: Mycobacteroides abscessus; assay: Antimycobacterial activity against Mycobacterium abscessus ATCC 19977 at 100 ug/ml after 7 days by microplate Alamar blue assay; type: functional
[6] = test system: Candida albicans; assay: Antifungal activity against Candida albicans ATCC 90028 at 100 ug/ml by broth microdilution method; type: functional, organism-based; how it was run: as §1
[7] = test system: Acinetobacter baumannii; assay: Antibacterial activity against Acinetobacter baumannii at 100 ug/ml by broth microdilution method; type: functional, organism-based
[8] = test system: Streptococcus pneumoniae; assay: Antibacterial activity against Streptococcus pneumoniae at 100 ug/ml; type: functional, organism-based; how it was run: as §1
[9] = test system: Mycobacterium avium; assay: Antimycobacterial activity against Mycobacterium avium ATCC 15769 at 100 ug/ml after 7 days by microplate Alamar blue assay; type: functional, organism-based
How it was run: (§2)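 MABA in 7H12 (M. abscessus, M. bovis BCG) or 7H9 (others). Pre-dye incubation: M. abscessus 37 °C 3 days; BCG 37 °C 7 days; M. chelonae 30 °C 3 days; M. marinum 30 °C 5 days; M. avium and M. kansasii 37 °C 6 days. Then 20% Tween80 plus Alamar blue added: 4 h (abscessus), 6 days (chelonae), 1 day (others). Tested at 100 μg/mL.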

[10] = test system: Pseudomonas aeruginosa; assay: Antibacterial activity against Pseudomonas aeruginosa ATCC 27853 at 100 ug/ml by broth microdilution method; type: functional, organism-based; how it was run: as §1
[11] = test system: Mycobacteroides chelonae; assay: Antimycobacterial activity against Mycobacterium chelonae ATCC 35752 at 100 ug/ml after 9 days by microplate Alamar blue assay; type: functional, organism-based; how it was run: as §2
[12] = test system: Mycobacterium marinum; assay: Antimycobacterial activity against Mycobacterium marinum ATCC 927 at 100 ug/ml after 6 days by microplate Alamar blue assay; type: functional, organism-based; how it was run: as §2
[13] = test system: Enterococcus faecalis; assay: Antibacterial activity against Enterococcus faecalis ATCC 29212 at 100 ug/ml by broth microdilution method; type: functional, organism-based; how it was run: as §1
[14] = test system: Mycobacterium kansasii; assay: Antimycobacterial activity against Mycobacterium kansasii ATCC 12478 at 100 ug/ml after 7 days by microplate Alamar blue assay; type: functional; how it was run: as §2
[15] = test system: Staphylococcus aureus; assay: Antibacterial activity against Staphylococcus aureus ATCC 29213 at 100 ug/ml by broth microdilution method; type: functional, organism-based; how it was run: as §1
[16] = test system: Mycolicibacterium smegmatis; assay: Antimycobacterial activity against Mycobacterium smegmatis MC2 155 at 100 ug/ml after 3 days by microplate Alamar blue assay; type: functional, organism-based; details: str. MC2 155
How it was run: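 MABA: 37 °C for 3 days, then Tween80 (20%) and Alamar blue added, 4 h further incubation; fluorescence read-out. Tested at 100 μg/mL.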

[17] = Selectivity index, ratio of IC50 for african green monkey Vero cells to MIC90 for Mycobacterium tuberculosis H37Rv ATCC 27294 by microplate Alamar blue assay; type: functional
[18] = test system: Mycobacterium kansasii; assay: Antimycobacterial activity against Mycobacterium kansasii ATCC 12478 after 7 days by microplate Alamar blue assay; type: functional; details: ATCC 12478, 168 h; how it was run: as §2
[19] = test system: Mycobacterium marinum; assay: Antimycobacterial activity against Mycobacterium marinum ATCC 927 after 6 days by microplate Alamar blue assay; type: functional; details: ATCC 927, 144 h

Work on `CO[C@H]1/C=C/O[C@@]2(C)Oc3c(C)c(O)c4c(O)c(c(/C=N/N5CCN(C)CC5)c(O)c4c3C2=O)NC(=O)/C(C)=C\C=C\[C@H](C)[C@H](O)[C@@H](C)[C@@H](O)[C@@H](C)[C@H](OC(C)=O)[C@@H]1C` [RIFAMPIN] yielded an MIC90 [1] of 0.08 µg/mL (≈ 0.0972 µM), an MIC90 [2] of less than 0.05 µg/mL and an IC50 [3] greater than 100 µg/mL.
In the case of `NNC(=O)c1ccncc1` [ISONIAZID], the MIC90 [1] is reported as 0.03 µg/mL (≈ 0.219 µM) and the IC50 [3] is reported as greater than 100 µg/mL.
In the case of `O=c1cc(-c2ccccc2)c2cc(Cl)ccc2o1`, the MIC90 [1] is reported as greater than 100 µg/mL, the Activity [4] is reported as “inactive” and the Activity [5] is reported as “inactive”. For the same compound, the Activity [6] was “inactive”, the Activity [7] was “inactive” and the Activity [8] was “inactive”. The IC50 [3] was greater than 100 µg/mL, the Activity [9] was “inactive” and the Activity [10] was “inactive”. The Activity [11] was “inactive”, the Activity [12] was “inactive” and the Activity [13] was “inactive”. The Activity [14] was “inactive”, the Activity [15] was “inactive” and the Activity [16] was “inactive”.
For `CCOC(=O)c1c(-c2ccccc2)c2ccc(Cl)cc2oc1=O`, the MIC90 [1] was 35.9 µg/mL (≈ 109 µM), the Activity [4] was “inactive” and the Activity [5] was “inactive”. For the same compound, the Activity [6] was “inactive”, the MIC90 [2] was 23.2 µg/mL (≈ 70.6 µM) and the “Selectivity Index” value [17] was 1.1. For the same compound, the Activity [7] was “inactive”, the Activity [8] was “inactive” and the IC50 [3] was 39.4 µg/mL (≈ 120 µM). For the same compound, the Activity [9] was “inactive”, the Activity [10] was “inactive” and the Activity [11] was “inactive”. For the same compound, the Activity [12] was “inactive”, the Activity [13] was “inactive” and the Activity [14] was “inactive”. The Activity [15] was “inactive” and the Activity [16] was “inactive”.
In the case of `O=c1cc(-c2ccccc2)c2ccc(Cl)cc2o1`, the MIC90 [1] is reported as 23.9 µg/mL (≈ 93.1 µM), the Activity [4] is reported as “inactive” and the Activity [5] is reported as “inactive”. For the same compound, the Activity [6] was “inactive”, the MIC90 [2] was 21.9 µg/mL (≈ 85.3 µM) and the “Selectivity Index” value [17] was 1.27. For the same compound, the Activity [7] was “inactive”, the Activity [8] was “inactive” and the IC50 [3] was 30.4 µg/mL (≈ 118 µM). The Activity [9] was “inactive”, the Activity [10] was “inactive” and the Activity [11] was “inactive”. The Activity [12] was “inactive”, the MIC90 [18] was 49.3 µg/mL (≈ 192 µM) and the Activity [13] was “inactive”. The Activity [15] was “inactive” and the Activity [16] was “inactive”.
In the case of `O=[N+]([O-])c1cn2c(n1)OC[C@@H](OCc1ccc(OC(F)(F)F)cc1)C2` [PRETOMANID], the MIC90 [1] is reported as 0.02 µg/mL (≈ 0.0557 µM), the MIC90 [2] is reported as 0.25 µg/mL (≈ 0.696 µM) and the “Selectivity Index” value [17] is reported as greater than 5000. It also gave an IC50 [3] greater than 100 µg/mL.
In the case of `N[C@@H]1CONC1=O` [CYCLOSERINE], the MIC90 [1] is reported as 6.02 µg/mL (≈ 59 µM), the “Selectivity Index” value [17] is reported as greater than 17 and the IC50 [3] is reported as greater than 100 µg/mL.
With `NC[C@H]1O[C@H](O[C@H]2[C@H](O)[C@@H](O[C@H]3O[C@H](CO)[C@@H](O)[C@H](N)[C@H]3O)[C@H](N)C[C@@H]2N)[C@H](O)[C@@H](O)[C@@H]1O` [KANAMYCIN] the MIC90 [1] was 0.65 µg/mL (≈ 1.34 µM), the “Selectivity Index” value [17] was greater than 154 and the IC50 [3] was greater than 100 µg/mL.
For `CCOC(=O)c1c(-c2ccccc2)c2cc(Cl)ccc2oc1=O`, the MIC90 [19] was 97.1 µg/mL (≈ 295 µM), the MIC90 [1] was 44.7 µg/mL (≈ 136 µM) and the Activity [4] was “inactive”. The Activity [5] was “inactive”, the Activity [6] was “inactive” and the MIC90 [2] was 37.1 µg/mL (≈ 113 µM). The “Selectivity Index” value [17] was 0.82, the Activity [7] was “inactive” and the Activity [8] was “inactive”. The Activity [9] was “inactive”, the Activity [10] was “inactive” and the Activity [11] was “inactive”. The Activity [13] was “inactive”, the Activity [14] was “inactive” and the Activity [15] was “inactive”. For the same compound, the Activity [16] was “inactive”.
In the case of `CN[C@@H]1[C@H](O[C@H]2[C@H](O[C@H]3[C@H](O)[C@@H](O)[C@H](N=C(N)N)[C@@H](O)[C@@H]3N=C(N)N)O[C@@H](C)[C@]2(O)C=O)O[C@@H](CO)[C@H](O)[C@H]1O` [STREPTOMYCIN], the MIC90 [1] is reported as 0.12 µg/mL (≈ 0.206 µM), the MIC90 [2] is reported as 1.07 µg/mL (≈ 1.84 µM) and the “Selectivity Index” value [17] is reported as greater than 833. For the same compound, the IC50 [3] was greater than 100 µg/mL.
